Test results as given in ChEMBL document CHEMBL1629713, “Discovery of benzoylisoindolines as a novel class of potent, selective and orally active GlyT1 inhibitors” (Bioorg Med Chem Lett, 2010).
pEC50, pIC50: −log10 of the molar value. Values after ≈ are worked out from the molar mass of the structure shown.

What was measured:
[1] = Aqueous solubility of the compound by lyophilisate solubility assay; format: physicochemical; details: buffer
Method in brief: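 LYSA: compound in DMSO solution lyophilized, then dissolved in 0.05 M phosphate buffer pH 6.5, stirred 1 h and shaken 2 h; solubility in µg/ml.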

[2] = molecular target: T1, Sodium- and chloride-dependent glycine transporter 1 (Homo sapiens, UniProt P48067); experiment: Inhibition of human GlyT1 expressed in CHO cells assessed as inhibition of [3H]glycine uptake by liquid scintillation counting; format: cell-based
T1 sequence (P48067 whole entry): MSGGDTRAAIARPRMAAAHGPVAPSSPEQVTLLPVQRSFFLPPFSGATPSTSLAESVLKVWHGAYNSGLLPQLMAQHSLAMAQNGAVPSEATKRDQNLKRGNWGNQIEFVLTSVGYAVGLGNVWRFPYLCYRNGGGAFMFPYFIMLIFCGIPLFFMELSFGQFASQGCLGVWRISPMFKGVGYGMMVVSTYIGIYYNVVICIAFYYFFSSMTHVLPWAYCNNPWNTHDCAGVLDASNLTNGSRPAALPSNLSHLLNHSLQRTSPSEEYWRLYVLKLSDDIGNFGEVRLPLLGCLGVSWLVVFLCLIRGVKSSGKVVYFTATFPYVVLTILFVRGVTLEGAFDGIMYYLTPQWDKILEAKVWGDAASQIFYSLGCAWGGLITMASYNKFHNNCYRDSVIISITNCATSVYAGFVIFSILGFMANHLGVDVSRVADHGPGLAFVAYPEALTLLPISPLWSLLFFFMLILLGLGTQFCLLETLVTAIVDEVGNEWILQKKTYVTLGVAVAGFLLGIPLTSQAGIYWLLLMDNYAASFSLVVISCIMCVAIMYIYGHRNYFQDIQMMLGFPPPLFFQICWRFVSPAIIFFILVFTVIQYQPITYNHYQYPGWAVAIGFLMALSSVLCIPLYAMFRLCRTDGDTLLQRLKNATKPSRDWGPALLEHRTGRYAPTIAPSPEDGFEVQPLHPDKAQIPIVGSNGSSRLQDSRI
Method in brief: (§1)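 [3H]-glycine uptake inhibition in cells transfected with human GlyT1 or human GlyT2 cDNA. EC50 values averaged from at least two independent experiments.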

[3] = molecular target: T2, Sodium- and chloride-dependent glycine transporter 2 (Homo sapiens, UniProt Q9Y345); experiment: Inhibition of human GlyT2 expressed in CHO cells assessed as inhibition of [3H]glycine uptake by liquid scintillation counting; format: cell-based; method in brief: as §1
T2 sequence (Q9Y345 whole entry): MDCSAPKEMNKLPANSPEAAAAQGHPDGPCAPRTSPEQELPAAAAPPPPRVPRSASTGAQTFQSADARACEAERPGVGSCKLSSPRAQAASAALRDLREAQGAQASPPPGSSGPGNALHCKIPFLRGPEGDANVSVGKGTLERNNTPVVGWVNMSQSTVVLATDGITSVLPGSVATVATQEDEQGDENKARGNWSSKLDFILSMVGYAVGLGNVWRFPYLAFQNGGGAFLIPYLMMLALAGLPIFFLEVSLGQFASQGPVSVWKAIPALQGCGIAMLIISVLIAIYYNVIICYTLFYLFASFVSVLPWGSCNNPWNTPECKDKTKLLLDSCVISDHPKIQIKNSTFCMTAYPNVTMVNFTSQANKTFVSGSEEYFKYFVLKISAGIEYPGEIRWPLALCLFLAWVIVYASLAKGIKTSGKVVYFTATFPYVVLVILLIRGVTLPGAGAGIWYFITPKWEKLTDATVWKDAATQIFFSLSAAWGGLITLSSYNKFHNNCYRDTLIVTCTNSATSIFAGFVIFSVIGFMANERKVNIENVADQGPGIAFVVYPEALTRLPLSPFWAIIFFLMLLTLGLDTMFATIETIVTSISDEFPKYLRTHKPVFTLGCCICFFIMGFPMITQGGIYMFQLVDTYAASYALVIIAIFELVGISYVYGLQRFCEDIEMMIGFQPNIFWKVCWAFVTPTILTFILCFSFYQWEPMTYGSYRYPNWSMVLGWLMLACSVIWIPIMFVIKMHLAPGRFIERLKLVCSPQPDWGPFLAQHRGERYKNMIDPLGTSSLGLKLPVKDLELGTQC

[4] = Permeability of the compound by PAMPA; format: ADME; details: read-out: permeability
Method in brief: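 PAMPA: permeation constant Pe (10^-6 cm/s) measured through artificial membranes.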

hERG (KCNH2) = hERG (KCNH2) (Homo sapiens, UniProt Q12809); experiment: Inhibition of human ERG at 10 uM by patch clamp assay
Method in brief: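 hERG block measured by patch clamp at 10 µM; values averaged from at least two independent experiments.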

[5] = Clearance in rat at 2.2 mg/kg, iv; format: ADME, organism-based; design: dose 2.2 mg/kg, route intravenous; details: in vivo
Method in brief: (§2)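 Single-dose rat PK with iv doses of 1.7, 2.0 or 2.2 mg/kg and po doses of 2, 5.7 or 6.8 mg/kg. CL, Vss, oral bioavailability, terminal half-life and brain/plasma ratio determined; values averaged from two independent experiments.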

[6] = Volume of distribution at steady state in rat at 2.2 mg/kg, iv; format: ADME, organism-based; design: dose 2.2 mg/kg, route intravenous; details: in vivo, read-out: Vdss; method in brief: as §2
[7] = Oral bioavailability in rat at 6.8 mg/kg; format: ADME, organism-based; details: in vivo; method in brief: as §2
[8] = Terminal half life in rat at 6.8 mg/kg, po; format: ADME, organism-based; design: dose 6.8 mg/kg, route oral; details: in vivo, read-out: beta t1/2 (converted); method in brief: as §2
[9] = Ratio of drug level in brain to plasma in rat at 6.8 mg/kg, po; format: ADME, organism-based; design: dose 6.8 mg/kg, route oral; details: read-out: BPR
Mus musculus = experiment: Antipsychotic activity in po dosed mouse assessed as inhibition of L-687414-induced hyperlocomotion after 60 mins; format: functional; details: 1 h, read-out: ID50 (the source's name)
Method in brief: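 Mice given compound orally, n = 8 per group; hyperlocomotion induced by L-687,414. Horizontal activity counts recorded over a 60-min period and reported as group means. ID50 (mg/kg) derived from dose-dependent inhibition of the L-687,414-induced response.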

[10] = Intrinsic clearance in rat liver microsomes assessed per mg of protein; format: ADME, Microsome
Method in brief: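 Intrinsic clearance measured in rat liver microsomes, expressed as µL/min/mg protein.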

Rattus norvegicus [11] = experiment: […] in rat striatum assessed as increase of glycine level at 10 mg/kg, po relative to basal level; format: functional
Method in brief: (§3)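 Rats dosed 10 mg/kg po, n = 6. Striatal extracellular fluid sampled for glycine over 3 h, expressed as maximal fold increase and fold increase at 3 h. Animals sacrificed at 3 h; plasma and brain drug levels measured at 3 h post dose.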

Rattus norvegicus [12] = experiment: […] in rat striatum assessed as increase of glycine at 10 mg/kg, po after 3 hrs relative to basal level; format: functional; method in brief: as §3
[13] = Drug level in rat plasma at 10 mg/kg after 3 hrs; format: ADME, organism-based; design: dose 10 mg/kg; method in brief: as §3
[14] = Drug level in rat brain at 10 mg/kg after 3 hrs; format: ADME, organism-based; design: dose 10 mg/kg; details: read-out: Drug uptake; method in brief: as §3
[15] = molecular target: T1, Sodium- and chloride-dependent glycine transporter 1; experiment: Inhibition of human GlyT1; method in brief: as §1
[16] = molecular target: T2, Sodium- and chloride-dependent glycine transporter 2; experiment: Inhibition of human GlyT2; method in brief: as §1
Homo sapiens = organism: Homo sapiens; experiment: Selectivity ratio of EC50 for human GlyT2 to EC50 for human GlyT1
Method in brief: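 Ratio of the two EC50s from a [³H]-glycine uptake inhibition assay run in cells transfected with human GlyT1 cDNA or human GlyT2 cDNA. Each EC50 is the average of at least two independent experiments.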

Cytochrome P450 3A4 = Cytochrome P450 3A4 (Homo sapiens, UniProt P08684); experiment: Inhibition of CYP3A4; format: ADME
Cytochrome P450 2D6 = Cytochrome P450 2D6 (Homo sapiens, UniProt P10635); experiment: Inhibition of CYP2D6; format: ADME
Cytochrome P450 2C9 = Cytochrome P450 2C9 (Homo sapiens, UniProt P11712); experiment: Inhibition of CYP2C9; format: ADME
[17] = Intrinsic clearance in human liver microsomes assessed per mg of protein; format: ADME, Microsome
[18] = Intrinsic clearance in mouse liver microsomes assessed per mg of protein; format: ADME, Microsome
[19] = Clearance in rat at 1.7 mg/kg, iv; format: ADME, organism-based; design: dose 1.7 mg/kg, route intravenous; details: in vivo; method in brief: as §2
[20] = Volume of distribution at steady state in rat at 1.7 mg/kg, iv; format: ADME, organism-based; design: dose 1.7 mg/kg, route intravenous; details: in vivo, read-out: Vdss; method in brief: as §2
[21] = Oral bioavailability in rat at 5.7 mg/kg; format: ADME, organism-based; details: in vivo; method in brief: as §2
[22] = Terminal half life in rat at 5.7 mg/kg, po; format: ADME, organism-based; design: dose 5.7 mg/kg, route oral; details: in vivo, read-out: beta t1/2 (converted); method in brief: as §2
[23] = Ratio of drug level in brain to plasma in rat at 5.7 mg/kg, po; format: ADME, organism-based; design: dose 5.7 mg/kg, route oral; details: read-out: BPR
[24] = Clearance in rat at 2 mg/kg, iv; format: ADME, organism-based; design: dose 2 mg/kg, route intravenous; details: in vivo; method in brief: as §2
[25] = Volume of distribution at steady state in rat at 2 mg/kg, iv; format: ADME, organism-based; design: dose 2 mg/kg, route intravenous; details: in vivo, read-out: Vdss; method in brief: as §2
[26] = Oral bioavailability in rat at 2 mg/kg; format: ADME, organism-based; details: in vivo; method in brief: as §2
[27] = Terminal half life in rat at 2 mg/kg, po; format: ADME, organism-based; design: dose 2 mg/kg, route oral; details: in vivo, read-out: beta t1/2 (converted); method in brief: as §2
[28] = Ratio of drug level in brain to plasma in rat at 2 mg/kg, po; format: ADME, organism-based; design: dose 2 mg/kg, route oral; details: read-out: BPR

Chain of hERG (KCNH2) (Q12809 whole entry): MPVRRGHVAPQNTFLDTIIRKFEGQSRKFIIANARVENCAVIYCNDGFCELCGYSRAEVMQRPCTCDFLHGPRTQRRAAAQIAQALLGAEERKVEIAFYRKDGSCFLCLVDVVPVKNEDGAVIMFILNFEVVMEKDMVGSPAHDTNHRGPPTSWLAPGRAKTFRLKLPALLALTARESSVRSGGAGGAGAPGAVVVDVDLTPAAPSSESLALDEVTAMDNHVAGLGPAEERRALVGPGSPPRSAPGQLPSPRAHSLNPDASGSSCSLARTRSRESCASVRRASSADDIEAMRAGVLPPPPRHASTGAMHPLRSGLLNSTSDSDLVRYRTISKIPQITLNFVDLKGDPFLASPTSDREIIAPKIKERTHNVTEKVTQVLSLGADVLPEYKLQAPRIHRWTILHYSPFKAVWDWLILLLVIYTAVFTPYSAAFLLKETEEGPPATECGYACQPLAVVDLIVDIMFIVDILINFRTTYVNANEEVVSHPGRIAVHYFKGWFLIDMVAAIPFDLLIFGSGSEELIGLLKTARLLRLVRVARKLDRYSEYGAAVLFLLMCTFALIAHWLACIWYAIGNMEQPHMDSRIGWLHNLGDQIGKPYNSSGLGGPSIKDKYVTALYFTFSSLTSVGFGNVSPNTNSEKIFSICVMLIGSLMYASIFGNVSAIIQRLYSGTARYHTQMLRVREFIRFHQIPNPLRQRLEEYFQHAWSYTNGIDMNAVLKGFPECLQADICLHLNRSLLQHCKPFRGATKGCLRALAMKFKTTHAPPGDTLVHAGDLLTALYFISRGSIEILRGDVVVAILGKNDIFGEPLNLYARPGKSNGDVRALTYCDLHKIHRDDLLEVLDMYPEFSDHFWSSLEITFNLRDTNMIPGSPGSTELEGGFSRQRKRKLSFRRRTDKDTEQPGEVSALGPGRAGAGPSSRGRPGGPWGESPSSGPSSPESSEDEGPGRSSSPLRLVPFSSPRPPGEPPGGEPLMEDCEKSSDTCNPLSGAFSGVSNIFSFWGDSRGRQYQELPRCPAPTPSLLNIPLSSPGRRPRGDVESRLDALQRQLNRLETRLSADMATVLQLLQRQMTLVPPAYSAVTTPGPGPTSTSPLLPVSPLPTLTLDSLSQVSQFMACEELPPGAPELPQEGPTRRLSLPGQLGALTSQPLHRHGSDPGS
Chain of Cytochrome P450 2C9 (P11712 whole entry): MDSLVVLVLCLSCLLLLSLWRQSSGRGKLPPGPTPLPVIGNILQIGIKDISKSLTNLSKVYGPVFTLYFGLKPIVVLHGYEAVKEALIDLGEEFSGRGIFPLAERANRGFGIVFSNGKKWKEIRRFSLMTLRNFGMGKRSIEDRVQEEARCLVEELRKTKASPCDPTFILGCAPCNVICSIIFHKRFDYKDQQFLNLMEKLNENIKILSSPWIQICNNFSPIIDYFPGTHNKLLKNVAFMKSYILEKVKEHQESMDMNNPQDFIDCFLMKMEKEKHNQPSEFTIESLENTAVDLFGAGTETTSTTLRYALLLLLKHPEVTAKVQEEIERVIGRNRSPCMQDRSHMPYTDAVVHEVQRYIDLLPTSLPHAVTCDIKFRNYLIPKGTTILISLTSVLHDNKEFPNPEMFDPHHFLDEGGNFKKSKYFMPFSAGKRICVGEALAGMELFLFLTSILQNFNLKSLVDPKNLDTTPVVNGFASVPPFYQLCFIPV
Chain of Cytochrome P450 2D6 (P10635 whole entry): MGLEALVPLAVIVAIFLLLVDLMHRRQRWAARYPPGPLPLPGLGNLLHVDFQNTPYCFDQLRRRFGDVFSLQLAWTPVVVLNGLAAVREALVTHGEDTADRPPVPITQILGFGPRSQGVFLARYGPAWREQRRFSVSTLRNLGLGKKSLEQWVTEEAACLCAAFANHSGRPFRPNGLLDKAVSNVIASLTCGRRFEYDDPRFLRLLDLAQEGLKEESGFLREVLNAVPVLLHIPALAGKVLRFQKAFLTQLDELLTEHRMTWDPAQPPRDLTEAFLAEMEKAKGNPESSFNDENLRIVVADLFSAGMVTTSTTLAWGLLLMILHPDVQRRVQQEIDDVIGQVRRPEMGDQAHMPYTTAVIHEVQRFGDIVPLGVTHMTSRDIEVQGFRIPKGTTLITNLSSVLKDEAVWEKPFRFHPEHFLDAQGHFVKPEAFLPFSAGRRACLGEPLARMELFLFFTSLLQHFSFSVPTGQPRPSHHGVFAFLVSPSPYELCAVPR
Chain of Cytochrome P450 3A4 (P08684 whole entry): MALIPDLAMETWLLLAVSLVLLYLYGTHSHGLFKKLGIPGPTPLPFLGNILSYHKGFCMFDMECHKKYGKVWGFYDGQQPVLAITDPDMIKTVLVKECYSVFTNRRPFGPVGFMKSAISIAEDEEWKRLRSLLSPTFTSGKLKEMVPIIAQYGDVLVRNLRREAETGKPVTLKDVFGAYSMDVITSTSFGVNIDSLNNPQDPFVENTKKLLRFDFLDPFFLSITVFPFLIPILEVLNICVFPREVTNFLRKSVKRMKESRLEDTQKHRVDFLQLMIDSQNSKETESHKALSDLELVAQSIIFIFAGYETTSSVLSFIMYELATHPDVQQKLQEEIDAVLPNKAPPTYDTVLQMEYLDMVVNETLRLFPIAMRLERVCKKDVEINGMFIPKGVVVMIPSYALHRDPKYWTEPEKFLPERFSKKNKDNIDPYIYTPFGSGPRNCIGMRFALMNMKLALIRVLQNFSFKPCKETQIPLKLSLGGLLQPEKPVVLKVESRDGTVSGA

SMILES | solubility [1] [µg/mL] | pEC50 [2] | pEC50 [3] | Papp [4] [×10⁻⁶ cm/s] | inhibition at 10 µM (hERG (KCNH2)) [%] | ED50 (Mus musculus) [mg/kg] | microsomal CLint [10] [µL/min/mg] | fold change (FC) (Rattus norvegicus [11]) | fold change (FC) (Rattus norvegicus [12]) | concentration at 3 h [13] [ng/mL] | concentration at 3 h [14] [ng/mL] | also measured
C[C@H](Oc1ccc(S(C)(=O)=O)cc1C(=O)N1Cc2ccc(C3CCOCC3)cc2C1)C(F)(F)F | 76 (≈ 153 µM) | 7.85 | < 4.52 | 3.3 | 23 | 0.5 | 13.9 | 2.1 | 2 | 480 | 274 | clearance [5]: 21 mL/min/kg; Vd [6]: 3.7 L/kg; bioavailability [7]: 65%; half-life [8]: 3.2 h; Kp [9]: 0.6
C[C@H](Oc1ccc(S(C)(=O)=O)cc1C(=O)N1Cc2ccc(Cl)cc2C1)C(F)(F)F | < 1 | – | – | 4.4 | – | 20 | – | – | – | – | – | pEC50 [15]: 6.87; pEC50 [16]: 4.52; Ratio EC50 (Homo sapiens): > 200; pIC50 (Cytochrome P450 3A4): < 4.42; pIC50 (Cytochrome P450 2D6): < 4.42; pIC50 (Cytochrome P450 2C9): < 4.42; microsomal CLint [17]: 2.4 µL/min/mg; microsomal CLint [18]: 23.3 µL/min/mg
CC(C)Oc1ccc(S(C)(=O)=O)cc1C(=O)N1Cc2ccc(C3CCOCC3)cc2C1 | 191 (≈ 431 µM) | 7.55 | < 4.52 | 4.2 | 10 | 0.5 | 18.9 | 1.9 | 1.5 | 279 | 159 | clearance [19]: 22 mL/min/kg; Vd [20]: 2 L/kg; bioavailability [21]: 40%; half-life [22]: 1.6 h; Kp [23]: 0.6
C[C@H](Oc1ccc(S(C)(=O)=O)cc1C(=O)N1Cc2cc(C(F)(F)F)cnc2C1)C(F)(F)F | 280 (≈ 580 µM) | 7.30 | < 4.52 | 5 | 12 | 0.4 | 1.9 | 1.8 | 1.8 | 2500 | 500 | clearance [24]: 1.7 mL/min/kg; Vd [25]: 1.4 L/kg; bioavailability [26]: 55%; half-life [27]: 6 h; Kp [28]: 0.2
